Tests used:
Escherichia coli [1] = experiment: Ratio of Kcat to Km for Escherichia coli XL1-Blue VIM-2 A64W mutant beta-lactamase by spectrophotometer
Outline: (§1)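 Mutant enzyme expressed in E. coli BL21(DE3) in autoinducing ZYP-5052 medium. Purified by anion exchange at pH 7.2, then high-resolution anion exchange at pH 9.2, plus gel filtration in 50 mM HEPES-50 μM ZnSO4 pH 7.5 where needed. Identity confirmed by tryptic peptide mass fingerprint. Steady-state kinetics on β-lactam substrates were run under the conditions used for wild-type VIM-2.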

Escherichia coli [2] = experiment: Ratio of Kcat to Km for Escherichia coli XL1-Blue wild-type IMP-1 beta-lactamase by spectrophotometer
Escherichia coli [3] = experiment: Activity of Escherichia coli XL1-Blue wild-type IMP-1 beta-lactamase by spectrophotometer
Escherichia coli [4] = experiment: Activity of Escherichia coli XL1-Blue VIM-2 A64W mutant beta-lactamase by spectrophotometer; outline: as §1
[5] = tested on: CO/N=C(\C(=O)N[C@@H]1C(=O)N2C(C(=O)[O-])=C(C[N+]3(C)CCCC3)CS[C@H]12)c1csc(N)n1; experiment: (§2) Ratio of Kcat to Km for Escherichia coli BL21(DE3) VIM-2 W87A mutant beta-lactamase by spectrophotometer
[6] = tested on: C[C@@H](O)[C@H]1C(=O)N2C(C(=O)O)=C(SCCNC=N)C[C@H]12; experiment: as §2
[7] = tested on: CO/N=C(\C(=O)N[C@@H]1C(=O)N2C(C(=O)[O-])=C(C[N+]3(C)CCCC3)CS[C@H]12)c1csc(N)n1; experiment: (§3) Activity of Escherichia coli BL21(DE3) VIM-2 W87A mutant beta-lactamase by spectrophotometer
[8] = tested on: C[C@@H](O)[C@H]1C(=O)N2C(C(=O)O)=C(SCCNC=N)C[C@H]12; experiment: as §3
[9] = tested on: CO/N=C(\C(=O)N[C@@H]1C(=O)N2C(C(=O)[O-])=C(C[N+]3(C)CCCC3)CS[C@H]12)c1csc(N)n1; experiment: (§4) Ratio of Kcat to Km for Escherichia coli BL21(DE3) VIM-2 W87F mutant beta-lactamase by spectrophotometer
[10] = tested on: C[C@@H](O)[C@H]1C(=O)N2C(C(=O)O)=C(SCCNC=N)C[C@H]12; experiment: as §4
[11] = tested on: CO/N=C(\C(=O)N[C@@H]1C(=O)N2C(C(=O)[O-])=C(C[N+]3(C)CCCC3)CS[C@H]12)c1csc(N)n1; experiment: (§5) Activity of Escherichia coli BL21(DE3) VIM-2 W87F mutant beta-lactamase by spectrophotometer
[12] = tested on: C[C@@H](O)[C@H]1C(=O)N2C(C(=O)O)=C(SCCNC=N)C[C@H]12; experiment: as §5
Escherichia coli [13] = experiment: Ratio of Kcat to Km for Escherichia coli XL1-Blue IMP-1 W64A mutant beta-lactamase by spectrophotometer
Escherichia coli [14] = experiment: Activity of Escherichia coli XL1-Blue IMP-1 W64A mutant beta-lactamase by spectrophotometer
[15] = tested on: CC(=O)OCC1=C(C(=O)O)N2C(=O)[C@@H](NC(=O)Cc3cccs3)[C@H]2SC1; experiment: (§6) Ratio of Kcat to Km for Escherichia coli BL21(DE3) wild-type VIM-2 beta-lactamase by spectrophotometer
[16] = tested on: CO/N=C(\C(=O)N[C@@H]1C(=O)N2C(C(=O)O)=C(COC(C)=O)CS[C@H]12)c1csc(N)n1; experiment: as §6
[17] = tested on: CO/N=C(\C(=O)N[C@@H]1C(=O)N2C(C(=O)[O-])=C(C[N+]3(C)CCCC3)CS[C@H]12)c1csc(N)n1; experiment: as §6
[18] = tested on: C[C@@H](O)[C@H]1C(=O)N2C(C(=O)O)=C(SCCNC=N)C[C@H]12; experiment: as §6
[19] = tested on: CC(C)(O/N=C(\C(=O)N[C@@H]1C(=O)N2C(C(=O)[O-])=C(C[n+]3ccccc3)CS[C@H]12)c1csc(N)n1)C(=O)O; experiment: (§7) Activity of Escherichia coli BL21(DE3) wild-type VIM-2 beta-lactamase by spectrophotometer
[20] = tested on: CO/N=C(\C(=O)N[C@@H]1C(=O)N2C(C(=O)O)=C(COC(C)=O)CS[C@H]12)c1csc(N)n1; experiment: as §7
[21] = tested on: CO/N=C(\C(=O)N[C@@H]1C(=O)N2C(C(=O)[O-])=C(C[N+]3(C)CCCC3)CS[C@H]12)c1csc(N)n1; experiment: as §7
[22] = tested on: C[C@@H](O)[C@H]1C(=O)N2C(C(=O)O)=C(SCCNC=N)C[C@H]12; experiment: as §7
[23] = tested on: C[C@@H](O)[C@H]1C(=O)N2C(C(=O)O)=C(S[C@@H]3CN[C@H](C(=O)N(C)C)C3)[C@H](C)[C@H]12; experiment: as §7
[24] = tested on: CC(=O)OCC1=C(C(=O)O)N2C(=O)[C@@H](NC(=O)Cc3cccs3)[C@H]2SC1; experiment: (§8) Ratio of Kcat to Km for Escherichia coli XL1-Blue wild-type VIM-2 beta-lactamase by spectrophotometer
[25] = tested on: CO/N=C(\C(=O)N[C@@H]1C(=O)N2C(C(=O)O)=C(COC(C)=O)CS[C@H]12)c1csc(N)n1; experiment: as §8
[26] = tested on: CO/N=C(\C(=O)N[C@@H]1C(=O)N2C(C(=O)[O-])=C(C[N+]3(C)CCCC3)CS[C@H]12)c1csc(N)n1; experiment: as §8
[27] = tested on: CO[C@@]1(NC(=O)Cc2cccs2)C(=O)N2C(C(=O)O)=C(COC(N)=O)CS[C@@H]21; experiment: as §8
[28] = tested on: C[C@@H](O)[C@H]1C(=O)N2C(C(=O)O)=C(SCCNC=N)C[C@H]12; experiment: as §8
[29] = tested on: O=C(Cc1cccs1)N[C@@H]1C(=O)N2C(C(=O)O)=C(/C=C/c3ccc([N+](=O)[O-])cc3[N+](=O)[O-])CS[C@H]12; experiment: as §8
[30] = tested on: CC(C)(O/N=C(\C(=O)N[C@@H]1C(=O)N2C(C(=O)[O-])=C(C[n+]3ccccc3)CS[C@H]12)c1csc(N)n1)C(=O)O; experiment: (§9) Activity of Escherichia coli XL1-Blue wild-type VIM-2 beta-lactamase by spectrophotometer
[31] = tested on: CO/N=C(\C(=O)N[C@@H]1C(=O)N2C(C(=O)O)=C(COC(C)=O)CS[C@H]12)c1csc(N)n1; experiment: as §9
[32] = tested on: CO/N=C(\C(=O)N[C@@H]1C(=O)N2C(C(=O)[O-])=C(C[N+]3(C)CCCC3)CS[C@H]12)c1csc(N)n1; experiment: as §9
[33] = tested on: C[C@@H](O)[C@H]1C(=O)N2C(C(=O)O)=C(SCCNC=N)C[C@H]12; experiment: as §9
[34] = tested on: C[C@@H](O)[C@H]1C(=O)N2C(C(=O)O)=C(S[C@@H]3CN[C@H](C(=O)N(C)C)C3)[C@H](C)[C@H]12; experiment: as §9

In the case of `C[C@@H](O)[C@H]1C(=O)N2C(C(=O)O)=C(S[C@@H]3CN[C@H](C(=O)N(C)C)C3)[C@H](C)[C@H]12`, the kcat/Km (Escherichia coli [1]) is reported as 3e+06 M⁻¹ s⁻¹, the kcat/Km (Escherichia coli [2]) is reported as 500000 M⁻¹ s⁻¹ and the Km (Escherichia coli [3]) is reported as 10 µM. For the same compound, the kcat (Escherichia coli [3]) was 5 s⁻¹, the Km (Escherichia coli [4]) was 2 µM and the kcat (Escherichia coli [4]) was 6 s⁻¹.
For “Metallo-beta-lactamase (Escherichia coli) (from UniProt Q5U7L7) W87A”, the kcat/Km [5] was 12000 M⁻¹ s⁻¹, the kcat/Km [6] was 5.4e+06 M⁻¹ s⁻¹ and the Km [7] was greater than 350 µM. It also gave a kcat [7] greater than 4.5 s⁻¹, a Km [8] of 22 µM and a kcat [8] of 119 s⁻¹.
“Metallo-beta-lactamase (Escherichia coli) (from UniProt Q5U7L7) W87F” was tested, and the kcat/Km [9] was 48000 M⁻¹ s⁻¹, the kcat/Km [10] was 3.7e+06 M⁻¹ s⁻¹ and the Km [11] was greater than 450 µM. It also gave a kcat [11] greater than 20 s⁻¹, a Km [12] of 6 µM and a kcat [12] of 22 s⁻¹.
Work on `O=C(Cc1cccs1)N[C@@H]1C(=O)N2C(C(=O)O)=C(/C=C/c3ccc([N+](=O)[O-])cc3[N+](=O)[O-])CS[C@H]12` yielded a kcat/Km (Escherichia coli [13]) of 4.3e+06 M⁻¹ s⁻¹, a kcat/Km (Escherichia coli [1]) of 2.7e+07 M⁻¹ s⁻¹ and a kcat/Km (Escherichia coli [2]) of 1.4e+07 M⁻¹ s⁻¹. The Km (Escherichia coli [14]) was 160 µM, the kcat (Escherichia coli [14]) was 700 s⁻¹ and the Km (Escherichia coli [3]) was 8.2 µM. For the same compound, the kcat (Escherichia coli [3]) was 130 s⁻¹, the Km (Escherichia coli [4]) was 10 µM and the kcat (Escherichia coli [4]) was 270 s⁻¹.
Compound `CC(C)(O/N=C(\C(=O)N[C@@H]1C(=O)N2C(C(=O)[O-])=C(C[n+]3ccccc3)CS[C@H]12)c1csc(N)n1)C(=O)O` has a kcat/Km (Escherichia coli [1]) of 18000 M⁻¹ s⁻¹, a kcat/Km (Escherichia coli [2]) of 180000 M⁻¹ s⁻¹ and a Km (Escherichia coli [3]) of 44 µM. It also gave a kcat (Escherichia coli [3]) of 8 s⁻¹, a Km (Escherichia coli [4]) of 40 µM and a kcat (Escherichia coli [4]) of 0.7 s⁻¹.
“Metallo-beta-lactamase (Escherichia coli) (from UniProt Q5U7L7)” was tested, and the kcat/Km [15] was 1.2e+07 M⁻¹ s⁻¹, the kcat/Km [16] was 5.8e+06 M⁻¹ s⁻¹ and the kcat/Km [17] was 100000 M⁻¹ s⁻¹. The kcat/Km [18] was 3.8e+06 M⁻¹ s⁻¹, the Km [19] was 72 µM and the Km [20] was 12 µM. It also gave a kcat [20] of 70 s⁻¹, a Km [21] greater than 400 µM and a kcat [21] greater than 40 s⁻¹. It also gave a Km [22] of 9 µM, a kcat [22] of 34 s⁻¹ and a Km [23] of 2 µM. The kcat [23] was 5 s⁻¹, the kcat/Km [24] was 1.2e+07 M⁻¹ s⁻¹ and the kcat/Km [25] was 5.8e+06 M⁻¹ s⁻¹. For the same compound, the kcat/Km [26] was 100000 M⁻¹ s⁻¹, the kcat/Km [27] was 1.2e+06 M⁻¹ s⁻¹ and the kcat/Km [28] was 3.8e+06 M⁻¹ s⁻¹. For the same compound, the kcat/Km [29] was 4.3e+07 M⁻¹ s⁻¹, the Km [30] was 72 µM and the Km [31] was 12 µM. The kcat [31] was 70 s⁻¹, the Km [32] was greater than 400 µM and the kcat [32] was greater than 40 s⁻¹. The Km [33] was 9 µM, the kcat [33] was 34 s⁻¹ and the Km [34] was 2 µM. It also gave a kcat [34] of 5 s⁻¹.

From ChEMBL document CHEMBL1687761
